Compound activity: PubChem, several laboratories
PG9 Ab binder: binds the HIV-1 gp120 antibody PG9; TR-FRET gp120-PG9 antibody binding; inhibition, % at 6.7 µM; 0.43% of 360,000 active; AID 624416; in the data active = inhibition above about 8.5%
NR2E3 ag-1: activates human photoreceptor nuclear receptor NR2E3; inhibition of corepressor binding, % at 4.78 µM; 0.12% of 320,000 active; Q9Y5X4; GST-NR2E3/biotin-RetCOR TR-FRET, 1536-well; AID 2300;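 active = percent inhibition above the cutoff of mean plus 3 SD of all tested compounds, set per screening campaign, cut at about 20% in these data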
Target sequence (Q9Y5X4 whole entry, looked up): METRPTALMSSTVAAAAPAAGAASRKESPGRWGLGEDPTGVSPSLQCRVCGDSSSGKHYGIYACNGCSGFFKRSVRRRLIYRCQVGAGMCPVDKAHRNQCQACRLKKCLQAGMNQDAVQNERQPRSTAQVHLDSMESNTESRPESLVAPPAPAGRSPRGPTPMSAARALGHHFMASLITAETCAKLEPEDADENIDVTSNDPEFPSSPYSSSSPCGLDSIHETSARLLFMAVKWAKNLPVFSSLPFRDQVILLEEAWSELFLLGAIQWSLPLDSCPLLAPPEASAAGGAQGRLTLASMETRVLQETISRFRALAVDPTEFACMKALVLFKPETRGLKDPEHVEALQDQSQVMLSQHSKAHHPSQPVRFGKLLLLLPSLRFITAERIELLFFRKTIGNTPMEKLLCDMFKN
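Material: NR2E3–RetCOR corepressor complex / Amount: 1.35 nM GST-NR2E3 / Medium: Tris pH 7.5 / Compound: single nominal compound dose of 4.8 µM / Incubation: 5 h at 4 °C / Technique: TR-FRET, Eu(K)-anti-GST donor, streptavidin-D2 acceptor, ex 340, em 617/671 nm / Read-out basis: percent loss of FRET ratio relative to control wells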
Rev-erbA mod: Rev-erb alpha (human) modulation. activity, % at 10 µM. P20393. 0.79% of 370,000 active. Rev-erbα–FITC-DNA binding, fluorescence polarization, 90 min;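 active = activity above about 14%, limit read from the data; passing the limit was not always enough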
NR2E3 ag-2: human photoreceptor-specific nuclear receptor agonism; AID 602229; 0.35% of 360,000 active; inhibition of corepressor binding, % at 3.98 µM; CHO-S Gal4-NCOR/VP16-NR2E3 two-hybrid, luciferase; Q9Y5X4;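 active = inhibition above the mean of all tested compounds plus 3 SD, cut at about 70% in these data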;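 also: higher means lower luciferase signal from less NR2E3 corepressor binding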
rCAG RNA binder: r(CAG) repeat RNA binding; TO-PRO-1 dye displacement fluorescence; inhibition, % at 3 µM; 1.3% of 370,000 active;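 active = inhibition above the plate cutoff, the mean of all test compounds on that plate plus 3 SD, cut at about 35% in these data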;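 also: higher means more dye released from RNA so lower well fluorescence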
rCAG bind conf: r(CAG) RNA repeat binding, confirmation. 70% of 4,300 active. inhibition, % at 3 µM. shares compounds with rCAG RNA binder. TO-PRO-1 dye displacement fluorescence;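 active = inhibition above a per-plate cutoff, the mean inhibition of sample wells plus 3 SD, cut at about 35% in these data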;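 also: loss of TO-PRO-1 fluorescence as compound displaces dye from 1x1 AA loop RNA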
DNA CAG counter: disrupts DNA CAG TO-PRO-1 complex, flagging rCAG hits. shares compounds with rCAG RNA binder. d(CAG) DNA oligo TO-PRO-1 dye displacement, fluorescence. inhibition, % at 3 µM. 94% of 4,300 active. AID 652068;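 active = inhibition above its plate's cutoff, the mean test-well inhibition plus 3 SD, cut at about 4.8% in these data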;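 also: hits displace the dye from DNA and so lower well fluorescence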
DNA CAG DR: counter-screen for rCAG binders: inhibitors of DNA CAG TO-PRO-1 complex. IC50, µM. DNA CAG/GTC duplex TO-PRO-1 dye displacement fluorescence. 20% of 250 active. shares compounds with rCAG RNA binder. AID 686960; in the data active = IC50 below about 10 µM
Large screens that a line does not name were inactive (follow-up assays come after a bar, where shown). Only some compounds are listed: those with a hit (about 2.6% of all), similar ones and a draw of the others.

O=C(COc1cccc2ccccc12)Nc1cc(Cl)ccc1C(=O)O	rCAG RNA binder 75 | rCAG bind conf 70 | DNA CAG counter 30 | DNA CAG DR inactive
CC(C)(C)c1ccc(-c2nnc(SCC(=O)Nc3ccc(S(=O)(=O)Nc4nccs4)cc3)n2Cc2ccco2)cc1	rCAG RNA binder 51 (no result: PG9 Ab binder, NR2E3 ag-1, NR2E3 ag-2) | rCAG bind conf 47 | DNA CAG counter 20
COc1cc(/C=N/n2c(-c3cc(-c4ccccc4)n[nH]3)n[nH]c2=S)ccc1OCc1ccccc1	rCAG RNA binder 58 (no result: PG9 Ab binder, NR2E3 ag-1, NR2E3 ag-2) | rCAG bind conf 55 | DNA CAG counter 26
CCCC(=O)N1CCCC1(C)C(=O)Nc1cc(C)ccc1C (stereo not given)	none (no result: NR2E3 ag-1)
COc1ccc(S(=O)(=O)N2CCCCC2)cc1NS(=O)(=O)c1cc(Cl)ccc1Cl	rCAG RNA binder 36 | rCAG bind conf 39 | DNA CAG counter 10
CC(=O)N1CCN(C(=O)COC(=O)CNC(=O)c2ccccc2C)CC1	none
CCCCCCCCN1C(=O)[C@@H](CC(=O)NCCCCc2ccccc2)C[C@@]2(C(=O)OC)C1=C[C@H](COCc1ccccc1)O[C@@H]2C	none (no result: PG9 Ab binder, NR2E3 ag-1, NR2E3 ag-2)
COC(=O)c1cc(=O)nc(NN=C2c3ccccc3-c3ccccc32)s1	rCAG RNA binder 37.8 (no result: NR2E3 ag-1) | rCAG bind conf 93.5 | DNA CAG counter 76.9
CN(Cc1ccco1)C(=O)Cn1c(=O)oc2cc(S(=O)(=O)NCc3ccccc3)ccc21	none
COCCN1C(=O)/C(=C/c2ccc(OCc3ccc(C(=O)O)cc3)c(OC)c2)SC1=Nc1ccccc1	none
O=[N+]([O-])c1cccc(NC(=S)Nc2nc(-c3ccccc3Cl)cs2)c1	rCAG RNA binder 39 | rCAG bind conf 36 | DNA CAG counter 28
O=C(CN(Cc1ccccc1Cl)S(=O)(=O)c1ccc(Cl)cc1)N/N=C/c1ccc(C(=O)O)cc1	rCAG RNA binder 70.6 (no result: NR2E3 ag-1) | rCAG bind conf 55.0 | DNA CAG counter 19.9
O=C1NC(=S)S/C1=C\c1cc2ccccc2nc1N1CCCCC1	rCAG RNA binder 37 | rCAG bind conf 87 | DNA CAG counter 61
Cc1ccc(/C=N/NC(=O)c2cc3c(ccc4ccccc43)o2)o1	none (no result: NR2E3 ag-1)
CC(C)C(=O)NNc1ccccc1	none
O=C(COc1ccc(Cl)cc1)Nc1cc(NC(=O)COc2ccc(Cl)cc2)cc(C(=O)O)c1	rCAG RNA binder 74 | rCAG bind conf 82 | DNA CAG counter 48
O=C(CCCN1C(=O)/C(=C\c2cccs2)SC1=S)Nc1ccc(C(=O)O)cc1	rCAG RNA binder 39.0 | rCAG bind conf inactive | DNA CAG counter 7.8
COC1=C/C(=C/c2c(N)n3nc(-c4ccc(C)cc4)sc3nc2=O)C=CC1=O	rCAG RNA binder 63 (no result: NR2E3 ag-1) | rCAG bind conf 59 | DNA CAG counter 19
CC(=O)Nc1ccc(NC(=O)C(C)OC(=O)c2ccc(S(=O)(=O)N3CCCCC3)cc2)cc1 (stereo not given)	none (no result: NR2E3 ag-1)
O=C(/C=C/c1cccs1)Nc1scc(-c2ccccc2)c1C(=O)O	rCAG RNA binder 36.7 (no result: NR2E3 ag-1) | rCAG bind conf 36.2 | DNA CAG counter 11.0
CCCc1c(OCCCOc2ccc(OCC(=O)O)cc2)ccc(C(C)=O)c1O	rCAG RNA binder 60.6 | rCAG bind conf 50.9 | DNA CAG counter 15.7
O=C1C(=O)N(CCCn2ccnc2)C(c2ccc([N+](=O)[O-])cc2)/C1=C(\O)c1ccc2c(c1)OCCO2 (stereo not given)	none
CCOc1nc2ccccc2nc1NS(=O)(=O)c1ccc(Cl)cc1	rCAG RNA binder 40.2 | rCAG bind conf inactive | DNA CAG counter 4.6
C[C@H]1CN([C@@H](C)CO)C(=O)c2cc(NC(=O)c3ccncc3)ccc2O[C@H]1CN(C)Cc1ccc(C(=O)O)cc1	none (no result: NR2E3 ag-1)
C=CCN=C1NC(c2cccc(F)c2)C(C(=O)OC)=C(C)N1Cc1cccc(C(F)(F)F)c1 (stereo not given)	none (no result: NR2E3 ag-1, NR2E3 ag-2)
Cc1noc(C)c1C(=O)Nc1sc2c(c1C(N)=O)CCCCC2	none
CC(=O)c1ccc(NC(=O)C(C)OC(=O)c2ccc(NS(=O)(=O)c3ccc(F)c(F)c3)cc2)cc1 (stereo not given)	rCAG RNA binder 52.6 | rCAG bind conf 42.6 | DNA CAG counter 17.2
CCCCn1c(N)c(N(CCOC)C(=O)COC(=O)CCOc2ccc(C)cc2)c(=O)[nH]c1=O	none
COC(=O)c1c(-c2ccc(C)cc2)csc1NC(=O)C1CC=CCC1C(=O)O (stereo not given)	rCAG RNA binder 38.4 | rCAG bind conf 38.4 | DNA CAG counter 8.5
CCCOC(=O)C(=O)NNc1ccccc1	none
COc1ccc(NC(=O)Nc2nnc(CC(=O)Nc3ccccc3)s2)cc1	rCAG RNA binder 42.5 | rCAG bind conf inactive | DNA CAG counter 14.8
CCc1nc2cc(NC(=O)C3(C)CCCN(C(C)C)C3)ccc2o1 (stereo not given)	none (no result: NR2E3 ag-1)
CCCC(=O)NC1CCCc2c1cnn2-c1ccc(C)c(C)c1 (stereo not given)	none
Cc1ccc(-c2nn(-c3ccccc3)cc2C=C2SC(=S)N(CCS(=O)(=O)O)C2=O)cc1	rCAG RNA binder 87 (no result: NR2E3 ag-1) | rCAG bind conf 94 | DNA CAG counter 77
Cc1nn(-c2ccccc2)c2c1C(c1ccc([N+](=O)[O-])cc1)C(C#N)=C(N)O2 (stereo not given)	none
Cc1cc(Cl)cc2c(N=Nc3ccccc3C(=O)O)c(O)[nH]c12	rCAG RNA binder 39 | rCAG bind conf 92 | DNA CAG counter 76
O=C1NC[C@H](CCCCN2CCN(CC3CCCCC3)C(=O)C2=O)N(Cc2ccccc2)C1=O	none (no result: NR2E3 ag-1)
COc1cc(C2C(C#N)=C(N)Oc3c2c(-c2ccccc2)nn3-c2ccccc2)cc(OC)c1OC (stereo not given)	rCAG RNA binder 62 | rCAG bind conf inactive | DNA CAG counter 8.5
Cc1ccc(NC(=S)NCCSc2ccc(Cl)cc2)cc1	none
CCN(CC)C(=O)Cn1c(=O)n(C)c2ccccc21	none
Cc1ccc(Cc2c(-c3ccc(Br)cc3)nc3ccc(Cl)cn23)cc1	rCAG RNA binder 41 (no result: NR2E3 ag-1) | rCAG bind conf inactive | DNA CAG counter 10
CCc1cc(C(=O)O)c(NC(=O)c2cc(OC)c(OC)c(OC)c2)s1	rCAG RNA binder 38.4 | rCAG bind conf inactive | DNA CAG counter inactive
S=C1NC[C@H](Cc2ccccc2)N1CC1CCN(CCCC2CCCCC2)CC1	none (no result: NR2E3 ag-1, NR2E3 ag-2)
O=C(O)CN1C(=O)/C(=C\c2cc(Br)ccc2OCc2ccccc2F)SC1=S	rCAG RNA binder 65 | rCAG bind conf 87 | DNA CAG counter 61
Cc1ccc(S(=O)(=O)NC2CCSC2=O)cc1C (stereo not given)	none
CC(c1ccccc1)c1nnc(NC(=O)Nc2ccccc2)s1 (stereo not given)	rCAG RNA binder 43.0 | rCAG bind conf inactive | DNA CAG counter 16.7
